# According to ChEMBL document CHEMBL4339237, “Bulbiferates A and B: Antibacterial Acetamidohydroxybenzoates from a Marine Proteobacterium, Microbulbifer sp” (2019):
# The source made the active and inactive calls. No cut-off for these calls is given here.
# Test system: Escherichia coli
# Assay: Antibacterial activity against Escherichia coli ATCC 25922 incubated for 18 hrs by dilution antimicrobial susceptibility test
# Type: functional
# Settings: ATCC 25922, 18 h
# Procedure, shortened: (§1)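 Broth dilution susceptibility method for aerobic bacteria in 96-well plates. Compounds dissolved in DMSO and serially diluted to 10 concentrations (0.5–256 μg/mL). Geneticin served as positive control for E. coli and vancomycin for MSSA. Tested in duplicate, with eight untreated media controls per plate. Incubated 18 h at 33 °C. MIC taken as lowest concentration preventing visible growth.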
row,Compound,MIC [µg/mL]
1,CCCCCCCCCCCOC(=O)c1ccc(O)c(NC(C)=O)c1,> 200
2,CCCCCCCCOC(=O)c1ccc(O)c(NC(C)=O)c1,> 200
3,CCCCCCCCCCCCCCOC(=O)c1ccc(O)c(NC(C)=O)c1,> 200
4,CN[C@@H]1[C@@H](O)[C@@H](O[C@@H]2[C@@H](O)[C@H](O[C@H]3O[C@H]([C@H](C)O)[C@@H](O)[C@H](O)[C@H]3N)[C@@H](N)C[C@H]2N)OC[C@]1(C)O,0.25
5,COC(=O)c1ccc(O)c(NC(C)=O)c1,> 200
6,CCCCCCCCCCOC(=O)c1ccc(O)c(NC(C)=O)c1,> 200

# Test system: Staphylococcus aureus
# Assay: Antibacterial activity against methicillin-sensitive Staphylococcus aureus ATCC 25913 incubated for 18 hrs by dilution antimicrobial susceptibility test
# Type: functional
# Settings: ATCC 25913, 18 h
# Procedure, shortened: as §1
row,MIC [µg/mL],Compound
1,> 200,CCCCCCCCOC(=O)c1ccc(O)c(NC(C)=O)c1
2,> 200,COC(=O)c1ccc(O)c(NC(C)=O)c1

# More lines, now with the values behind:
row,Compound,MIC [µg/mL]
1,CCCCCCCCCCCOC(=O)c1ccc(O)c(NC(C)=O)c1,> 200
2,CCCCCCCCCCCCCCOC(=O)c1ccc(O)c(NC(C)=O)c1,> 200
3,CCCCCCCCCCOC(=O)c1ccc(O)c(NC(C)=O)c1,> 200

# Test system: Escherichia coli
# Assay: Antibacterial activity against Escherichia coli ATCC 25922 by agar diffusion assay
# Type: functional
# Settings: not given
row,Compound,diameter of the inhibition zone (DIZ)
1,CCCCCCCCCCCOC(=O)c1ccc(O)c(NC(C)=O)c1,5 mm
2,CCCCCCCCOC(=O)c1ccc(O)c(NC(C)=O)c1,inactive
3,COC(=O)c1ccc(O)c(NC(C)=O)c1,inactive
4,CCCCCCCCCCOC(=O)c1ccc(O)c(NC(C)=O)c1,6 mm

# Test system: Staphylococcus aureus
# Assay: Antibacterial activity against methicillin-sensitive Staphylococcus aureus ATCC 25913 by agar diffusion assay
# Type: functional
# Settings: not given
row,Compound,diameter of the inhibition zone (DIZ) [mm]
1,CCCCCCCCCCCOC(=O)c1ccc(O)c(NC(C)=O)c1,5
2,CCCCCCCCOC(=O)c1ccc(O)c(NC(C)=O)c1,5
3,COC(=O)c1ccc(O)c(NC(C)=O)c1,7
4,CCCCCCCCCCOC(=O)c1ccc(O)c(NC(C)=O)c1,10

# Test system: Staphylococcus aureus
# Assay: Antibacterial activity against methicillin-resistant Staphylococcus aureus ATCC 33591 by agar diffusion assay
# Type: functional, organism-based
# Settings: not given
row,Compound,Activity
1,CCCCCCCCCCCOC(=O)c1ccc(O)c(NC(C)=O)c1,inactive
2,CCCCCCCCCCOC(=O)c1ccc(O)c(NC(C)=O)c1,inactive
